High-throughput results from PubChem.
Rows were chosen to be rich in hits. Some 1.8% of all compounds tested hit in one or more screens of this group.
NPY-Y2 PAM-ag: NPY-Y2 potentiators or agonists, primary screen, cell-based; activation, % at 3.6 µM; AID 1359, 2008; cells expressing NPY-Y2, potentiator/agonist read-out; 0.45% of 220,000 active; in the data active = activation above about 27%;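 also: cells stimulated with NPY near EC25 plus isoproterenol at EC100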
Target sequence (P49146 whole entry, looked up): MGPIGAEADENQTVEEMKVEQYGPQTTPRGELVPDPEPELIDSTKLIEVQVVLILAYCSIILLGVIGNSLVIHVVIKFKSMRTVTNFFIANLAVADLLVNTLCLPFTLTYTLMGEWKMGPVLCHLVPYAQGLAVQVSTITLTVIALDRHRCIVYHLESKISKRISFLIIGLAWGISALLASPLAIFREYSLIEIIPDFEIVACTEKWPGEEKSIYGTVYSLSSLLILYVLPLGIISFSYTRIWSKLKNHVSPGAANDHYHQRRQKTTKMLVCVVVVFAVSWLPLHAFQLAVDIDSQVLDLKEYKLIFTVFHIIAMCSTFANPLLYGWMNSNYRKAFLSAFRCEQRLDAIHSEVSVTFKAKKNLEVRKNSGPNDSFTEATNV
NPY-Y1 antag: NPY-Y1 receptor antagonists, primary screen, cell-based; AID 1040, 2008; Neuropeptide Y receptor type 1 (Homo sapiens), P25929; inhibition, % at 3.6 µM; HEK293-CNG Y1 cells, membrane potential fluorescence; NPY at EC95, then isoproterenol; 1% of 200,000 active;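 active = inhibition above the campaign mean inhibition of all tested compounds plus 3 SD, cut at about 20% in these data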
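Material: HEK293 Y1/CNG channel cell line; also added: NPY (25 nM), isoproterenol (1 µM), Ro 20-1724 (25 µM); doses: one concentration, 3.6 µM, in 0.4% DMSO; schedule: compound incubation 1 h at room temperature, readout 45 min post-stimulation; technique: membrane potential fluorescence; measure: fluorescence ratio normalized to % inhibition between controls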
NPY-Y2 antag: NPY-Y2 receptor antagonists, primary screen, cell-based; 0.99% of 140,000 active; inhibition, % at 2.7 µM; NPY-Y2 expressing cells, antagonist mode; Neuropeptide Y receptor type 2 (Homo sapiens), P49146
NPY-Y1 PAM-ag: NPY-Y1 receptor potentiators or agonists, primary screen, cell-based; Neuropeptide Y receptor type 1 (Homo sapiens), P25929; NPY-Y1 expressing cells, potentiator/agonist activation; activation, % at 3.6 µM; 0.37% of 220,000 active; in the data active = activation above about 33%, passing the limit was not always enough;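 also: cells stimulated with NPY at EC10 then isoproterenol at EC100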
NPY1 antag conf: NPY-Y1 receptor antagonists, retest of hits, confirmation, HEK293-CNG cells, membrane potential fluorescence, triplicate; shares compounds with NPY-Y1 antag; cAMP; NPY challenge against isoproterenol-raised cAMP; inhibition, % at 3.6 µM; 21% of 1,200 active; in the data active = inhibition above about 20%
NPY-Y2 antag ct: NPY-Y2 receptor antagonists, selectivity check, confirmation, counter-screen for NPY-Y1 antagonist project, HEK293-CNG cells, membrane potential fluorescence, triplicate. shares compounds with NPY-Y1 antag. antagonism; cells given NPY, then isoproterenol. inhibition, % at 3.6 µM. 28% of 1,200 active
Hits are given with their value. Rule as the data show it, unless noted: active = inhibition above about 17%; inactive = the rest.

For COc1ccc(OC)c(C2CC(=O)Nc3n[nH]c(-c4ccccc4)c32)c1 (stereo unspecified) the results were NPY-Y2 PAM-ag inactive, NPY-Y1 antag inactive and NPY-Y1 PAM-ag inactive.
`CC(=O)NC1(c2ccccc2)CCN(c2cc(C)nc(-c3ccccc3)n2)CC1` gave NPY-Y2 PAM-ag inactive, NPY-Y1 antag 46.4, NPY-Y1 PAM-ag inactive, NPY1 antag conf 34.4 and NPY-Y2 antag ct 46.0.
For COc1ccc(CC2(CO)CCN(Cc3cccc(OC)c3OC)CC2)cc1 the results were NPY-Y2 PAM-ag inactive, NPY-Y1 antag inactive and NPY-Y1 PAM-ag inactive.
`COc1ccc(S(=O)(=O)N2CCC(n3cnc4cc(C(F)(F)F)ccc43)CC2)cc1` gave NPY-Y2 PAM-ag inactive, NPY-Y1 antag inactive, NPY-Y2 antag inactive and NPY-Y1 PAM-ag inactive.
Screening Cc1nnc2c(NC3CCCC3)nc3ccccc3n12 returned NPY-Y2 PAM-ag inactive, NPY-Y1 antag inactive and NPY-Y1 PAM-ag inactive.
Screening CNCCCOc1cccc(Oc2ccccc2)c1 returned NPY-Y2 PAM-ag inactive, NPY-Y1 antag 23.2, NPY-Y1 PAM-ag inactive, NPY1 antag conf inactive and NPY-Y2 antag ct inactive.
CCOC(=O)c1c(NC(=O)Cc2cccs2)sc(C)c1C was read as NPY-Y2 PAM-ag inactive, NPY-Y1 antag 21, NPY-Y2 antag inactive, NPY-Y1 PAM-ag inactive, NPY1 antag conf inactive and NPY-Y2 antag ct inactive.
Screening Cc1c(Nc2ccc(C=O)cc2)c(=O)n(-c2ccccc2)n1C returned NPY-Y2 PAM-ag inactive, NPY-Y1 antag inactive and NPY-Y1 PAM-ag inactive.
COc1ccc(C(=O)Cn2nc(CNc3ccc(Br)cc3)[n+]3c2CCCCC3)cc1 was read as NPY-Y2 PAM-ag inactive, NPY-Y1 antag inactive and NPY-Y1 PAM-ag inactive.
For CC#CC#Cc1cccc(=O)o1 the results were NPY-Y2 PAM-ag inactive and NPY-Y1 PAM-ag inactive.
For COc1ccc(C(=O)C2CCCN(Cc3cccn3-c3ccccn3)C2)c(OC)c1 (stereo unspecified) the results were NPY-Y2 PAM-ag inactive, NPY-Y1 antag 27.1, NPY-Y1 PAM-ag inactive, NPY1 antag conf 20.6 and NPY-Y2 antag ct 17.6.
Cc1ccc(C(c2nnnn2C(C)(C)C)N(Cc2ccco2)Cc2cccs2)cc1 (stereo unspecified) was read as NPY-Y2 PAM-ag inactive, NPY-Y1 antag inactive, NPY-Y2 antag 18 and NPY-Y1 PAM-ag inactive.
`CCN(CCO)C(=S)Nc1cc(S(=O)(=O)N(C)C)ccc1C` gave NPY-Y2 PAM-ag inactive, NPY-Y1 antag inactive and NPY-Y1 PAM-ag inactive.
Screening CC(NCc1ccc(-c2ccccc2)cc1)C(O)c1ccccc1 (stereo unspecified) returned NPY-Y2 PAM-ag inactive, NPY-Y1 antag 20, NPY-Y2 antag inactive, NPY-Y1 PAM-ag inactive, NPY1 antag conf inactive and NPY-Y2 antag ct 29.
For CCOc1ncccc1C(=O)N1CCN(c2cc(Cl)ccc2C)CC1 the results were NPY-Y2 PAM-ag inactive, NPY-Y1 antag inactive and NPY-Y1 PAM-ag inactive.
For CN(C)CCC1Sc2ccccc2Oc2ccccc21 (stereo unspecified) the results were NPY-Y2 PAM-ag inactive, NPY-Y1 antag 26.8, NPY-Y2 antag inactive, NPY-Y1 PAM-ag inactive, NPY1 antag conf inactive and NPY-Y2 antag ct inactive.
`COc1ccc(CC2(CO)CCN(C(C)Cc3ccc(Cl)cc3)CC2)cc1` (stereo unspecified) gave NPY-Y2 PAM-ag inactive, NPY-Y1 antag 26, NPY-Y1 PAM-ag inactive, NPY1 antag conf inactive and NPY-Y2 antag ct 21.
CC1(C)CC(=O)C2=C(C1)C(c1cn(-c3ccccc3)nc1-c1ccccc1)C(C#N)=C(N)O2 (stereo unspecified) was read as NPY-Y2 PAM-ag inactive, NPY-Y1 antag inactive, NPY-Y2 antag inactive and NPY-Y1 PAM-ag inactive.
For Cc1ccc(OCc2nnc(SCC(=O)c3ccccc3)n2Cc2ccco2)cc1 the results were NPY-Y2 PAM-ag inactive, NPY-Y1 antag inactive, NPY-Y2 antag inactive and NPY-Y1 PAM-ag inactive.
For COCCNc1nc2nonc2nc1N(C)Cc1cccc2cnccc12 the results were NPY-Y2 PAM-ag inactive, NPY-Y1 antag 27.3, NPY-Y1 PAM-ag inactive, NPY1 antag conf inactive and NPY-Y2 antag ct inactive.
O=C(CCCc1cccs1)Nc1nc(-c2ccc(F)cc2)cs1 was read as NPY-Y2 PAM-ag inactive, NPY-Y1 antag 25, NPY-Y2 antag inactive, NPY-Y1 PAM-ag inactive, NPY1 antag conf inactive and NPY-Y2 antag ct inactive.
`COc1ccc(C(=O)C(CCCCC(CN(C)C)C(=O)c2ccc(OC)cc2)CN(C)C)cc1` (stereo unspecified) gave NPY-Y2 PAM-ag inactive, NPY-Y1 antag 21, NPY-Y2 antag 22 and NPY-Y1 PAM-ag inactive.
`O=C(Nc1ccc(OCC(=O)N2CCOCC2)cc1)c1cncc(Br)c1` gave NPY-Y2 PAM-ag inactive, NPY-Y1 antag inactive, NPY-Y2 antag inactive and NPY-Y1 PAM-ag inactive.
Cc1ccc(-c2csc(Nc3ccccc3)[n+]2CCc2ccccc2)cc1 was read as NPY-Y2 PAM-ag inactive, NPY-Y1 antag 22.3, NPY-Y1 PAM-ag inactive, NPY1 antag conf inactive and NPY-Y2 antag ct 18.1.
CC(C)c1ccc(S(=O)(=O)c2n[nH]n3c2nc(=O)c2ccccc23)cc1 was read as NPY-Y2 PAM-ag inactive, NPY-Y1 antag inactive, NPY-Y2 antag inactive and NPY-Y1 PAM-ag inactive.
Screening C=CCc1ccccc1OCC(O)CNC(=O)c1ccccc1C(=O)O (stereo unspecified) returned NPY-Y2 PAM-ag 92 and NPY-Y1 PAM-ag 87.
For CCOC(=O)C1(Cc2ccccc2)CCN(Cc2cccn2-c2cccnc2)CC1 the results were NPY-Y2 PAM-ag inactive, NPY-Y1 antag 30.4, NPY-Y1 PAM-ag inactive, NPY1 antag conf inactive and NPY-Y2 antag ct inactive.
For O=C1Nc2ccccc2C(O)(C(=O)NCc2ccco2)N1c1ccc(Cl)cc1 (stereo unspecified) the results were NPY-Y2 PAM-ag inactive, NPY-Y1 antag inactive, NPY-Y2 antag inactive and NPY-Y1 PAM-ag inactive.
`S=c1nc[nH]c2c1[nH]c1ccccc12` gave NPY-Y2 PAM-ag inactive, NPY-Y1 antag 39, NPY-Y2 antag inactive, NPY-Y1 PAM-ag inactive, NPY1 antag conf inactive and NPY-Y2 antag ct inactive.
Screening COc1ccc(COc2cc(-c3cccc(OC)c3)nc3ccc(NC(=O)c4ccc(N(C)C)cc4)cc23)cc1 returned NPY-Y2 PAM-ag inactive, NPY-Y1 antag 43, NPY-Y2 antag inactive, NPY-Y1 PAM-ag inactive, NPY1 antag conf inactive and NPY-Y2 antag ct inactive.
`COC(=O)CN1C(C)=Nc2ccc(C)cc2C1c1ccccc1` (stereo unspecified) gave NPY-Y2 PAM-ag inactive, NPY-Y1 antag inactive and NPY-Y1 PAM-ag inactive.
